Experimental data published in ChEMBL document CHEMBL1221337, “The unsaturated acyclic nucleoside analogues bearing a sterically constrained (Z)-4'-benzamido-2'-butenyl moiety: Synthesis, X-ray crystal structure study, cytostatic and antiviral activity evaluations” (Bioorg Med Chem, 2010).
The source made the active and inactive calls. No cut-off for these calls is given here.

Tests used:
[1] = system: Vesicular stomatitis virus; assay: Antiviral activity against Vesicular stomatitis virus infected in human HeLa cells assessed as inhibition of virus-induced cytopathicity; format: functional, organism-based
Procedure, shortened: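 Confluent HeLa cultures were infected with 100 CCID50 of virus. Unadsorbed virus was removed after 1 h, and compound was added at serial concentrations (200, 40, 8…). Viral cytopathic effect was read when untreated virus-infected control wells reached full cytopathicity.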

Human alphaherpesvirus 1 = assay: Antiviral activity against HSV1 KOS infected in HEL cells assessed as inhibition of virus-induced cytopathicity; format: functional, organism-based
Procedure, shortened: (§1)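 Confluent cell monolayers in 96-well plates were inoculated with 100 CCID50 of virus. After 1 h adsorption, residual virus was removed. Cultures were then incubated with test compound at varying concentrations (200, 40, 8... µM). Viral cytopathicity was scored once it reached completion in untreated infected controls. Host cells: HEL for HSV-1 KOS and HSV-2 G; Vero for the Vero lines; HeLa for the HeLa lines.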

Coxsackievirus B4 [2] = assay: Antiviral activity against Coxsackievirus B4 infected in human HeLa cells assessed as inhibition of virus-induced cytopathicity; format: functional, organism-based; procedure, shortened: as §1
Vaccinia virus = assay: Antiviral activity against Vaccinia virus infected in HEL cells assessed as inhibition of virus-induced cytopathicity; format: functional, organism-based; details: Orthopoxvirus vaccinia
HeLa [3] = assay: Cytotoxicity against human HeLa cells after 72 hrs by MTT assay; format: functional, cell-based
Procedure, shortened: (§2)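 Adherent cells were plated at 3000–6000 cells/well on day 0, according to doubling time. Compound was added as five 10-fold dilutions (1 × 10⁻⁸–1 × 10⁻⁴ M), with DMSO ≤0.1%, and incubated 72 h. Read-out was MTT absorbance converted to percentage growth versus untreated wells on the same plate. IC50 was obtained by linear regression between bracketing concentrations; the highest concentration was reported as ">" if not reached. Quadruplicates, three experiments.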

Sindbis virus = assay: Antiviral activity against Sindbis virus infected in Vero cells assessed as inhibition of virus-induced cytopathicity; format: functional, organism-based; procedure, shortened: as §1
Human respirovirus 3 = assay: Antiviral activity against Parainfluenza 3 infected in Vero cells assessed as inhibition of virus-induced cytopathicity; format: functional, organism-based; procedure, shortened: as §1
Influenza A virus = assay: Antiviral activity against influenza A virus H1N1; H3N2 infected in MDCK cells assessed as inhibition of virus-induced cytopathicity; format: functional, organism-based
Procedure, shortened: (§3)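 MDCK cells, nearly confluent in microtiter plates, were infected with 100 CCID50 per well. After 1 h adsorption, the inoculum was washed off. Cells were incubated with graded compound concentrations (200, 40, 8…). Cytopathicity was recorded at completion in untreated infected controls.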

[4] = system: Vesicular stomatitis virus; assay: Antiviral activity against Vesicular stomatitis virus infected in HEL cells assessed as inhibition of virus-induced cytopathicity; format: functional, organism-based
SK-BR-3 = assay: Cytotoxicity against human SK-BR-3 cells after 72 hrs by MTT assay; format: functional, cell-based; details: SK-BR-3, 72 h; procedure, shortened: as §2
MDCK = assay: Cytotoxicity against MDCK cells assessed as cell viability after 3 days by coulter counting; format: cell-based, Canis lupus familiaris; details: dog, 72 h
[5] = Cytotoxicity against human WI38 cells after 72 hrs by MTT assay; format: cell-based; details: WI-38, 72 h; procedure, shortened: as §2
Coxsackievirus B4 [6] = assay: Antiviral activity against Coxsackievirus B4 infected in Vero cells assessed as inhibition of virus-induced cytopathicity; format: functional, organism-based; procedure, shortened: as §1
HeLa [7] = assay: Cytotoxicity against human HeLa cells assessed as cell viability after 3 days by coulter counting; format: cell-based; details: 72 h
[8] = system: Respiratory syncytial virus; assay: Antiviral activity against Respiratory syncytial virus infected in human HeLa cells assessed as inhibition of virus-induced cytopathicity; format: functional, organism-based; procedure, shortened: as §1
MIA PaCa-2 = assay: Cytotoxicity against human MIAPaCa2 cells after 72 hrs by MTT assay; format: functional, cell-based; details: MIA PaCa-2, 72 h; procedure, shortened: as §2
SW-620 = assay: Cytotoxicity against human SW620 cells after 72 hrs by MTT assay; format: functional, cell-based; details: SW-620, 72 h; procedure, shortened: as §2
Influenza B virus = assay: Antiviral activity against influenza B virus infected in MDCK cells assessed as inhibition of virus-induced cytopathicity; format: functional, organism-based; procedure, shortened: as §3
Punta Toro virus = assay: Antiviral activity against Punta Toro virus infected in Vero cells assessed as inhibition of virus-induced cytopathicity; format: functional, organism-based; procedure, shortened: as §1
Vero = assay: Cytotoxicity against african green monkey Vero cells assessed as cell viability after 3 days by coulter counting; format: cell-based; details: chlorocebus sabaeus, 72 h
[9] = system: Mammalian orthoreovirus 1; assay: Antiviral activity against Reovirus 1 infected in Vero cells assessed as inhibition of virus-induced cytopathicity; format: functional, organism-based; procedure, shortened: as §1
HEL = assay: Cytotoxicity against HEL cells assessed as cell viability after 3 days by coulter counting; format: cell-based; details: human, 72 h
Procedure, shortened: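 HEL cells were seeded at 5 × 10³ cells/well and allowed to proliferate 24 h. Medium with test compound at different concentrations was then added, and cells were incubated 3 days at 37 °C. Cell number was counted by Coulter counter. CC50 (50% reduction in cell number versus untreated controls) was read from plots of cell number (% of control) against concentration.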

HEp-2 = assay: Cytotoxicity against human Hep2 cells after 72 hrs by MTT assay; format: functional, cell-based; details: HEp-2, 72 h; procedure, shortened: as §2
MCF7 = assay: Cytotoxicity against human MCF7 cells after 72 hrs by MTT assay; format: functional, cell-based; details: MCF7, 72 h; procedure, shortened: as §2
Human alphaherpesvirus 2 = assay: Antiviral activity against HSV2 G infected in HEL cells assessed as inhibition of virus-induced cytopathicity; format: functional, organism-based; details: strain G; procedure, shortened: as §1

Row | Compound | inhibition [1] | inhibition (Human alphaherpesvirus 1) | inhibition (Coxsackievirus B4 [2]) | inhibition (Vaccinia virus) | IC50 (HeLa [3]) | inhibition (Sindbis virus) | inhibition (Human respirovirus 3) | inhibition (Influenza A virus) | inhibition [4] | IC50 (SK-BR-3) | Activity (MDCK) | IC50 [5] | inhibition (Coxsackievirus B4 [6]) | Activity (HeLa [7]) | inhibition [8] | IC50 (MIA PaCa-2) | IC50 (SW-620) | inhibition (Influenza B virus) | inhibition (Punta Toro virus) | Activity (Vero) | further results
1 | Nc1ccn(C/C=C\CNC(=O)c2ccccc2)c(=O)n1 | inactive | inactive | inactive | inactive | > 100 µM | inactive | inactive | inactive | inactive | 72 µM | Non-toxic | 4.2 µM | inactive | Non-toxic | inactive | > 100 µM | > 100 µM | inactive | inactive | Non-toxic | inhibition [9]: inactive; Activity (HEL): Non-toxic; IC50 (HEp-2): > 100 µM; IC50 (MCF7): 31.4 µM; inhibition (Human alphaherpesvirus 2): inactive
2 | Nc1ccn(C/C=C\CNC(=O)c2ccc(F)cc2)c(=O)n1 | inactive | inactive | inactive | inactive | > 100 µM | inactive | inactive | inactive | inactive | > 100 µM | Non-toxic | 4 µM | inactive | Non-toxic | inactive | > 100 µM | > 100 µM | inactive | inactive | Non-toxic | inhibition [9]: inactive; Activity (HEL): Non-toxic; IC50 (HEp-2): > 100 µM; IC50 (MCF7): > 100 µM; inhibition (Human alphaherpesvirus 2): inactive
3 | O=C(NC/C=C\Cn1cc(F)c(=O)[nH]c1=O)c1ccccc1 | inactive | inactive | inactive | inactive | > 100 µM | inactive | inactive | inactive | inactive | > 100 µM | Non-toxic | > 100 µM | inactive | Non-toxic | inactive | > 100 µM | > 100 µM | inactive | inactive | Non-toxic | inhibition [9]: inactive; Activity (HEL): Non-toxic; IC50 (HEp-2): 87.5 µM; IC50 (MCF7): > 100 µM; inhibition (Human alphaherpesvirus 2): inactive
